Rtt109 Vps75 – inhibitors of Candida albicans Rtt109/Vps75 histone acetyltransferase; Q5AAJ8; purified Rtt109/Vps75, ThioGlo CoA-SH fluorescence, 4 h; inhibition, % at 34.9 µM; 330,000 compounds, 0.16% hits;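 active means inhibition of at least 50% in every replicate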
TPT1 inh – inhibitors of Candida albicans tRNA 2'-phosphotransferase TPT1; 300,000 compounds, 0.81% hits; recombinant caTPT1, FP RNA substrate dephosphorylation; inhibition, % at 5 µM;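 active means inhibition above the mean of all tested compounds plus 3 SD, set per screening campaign, cut at about 24% in these data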
HNF4A DNA FP – change in binding of human HNF4 alpha to DNA; HNF4a-FITC DNA binding, fluorescence polarization, 1 h; activity change, % at 10 µM; 360,000 compounds, 0.3% hits; in the data active means activity change above about 30%, passing the limit was not always enough
Target sequence (P41235 whole entry, looked up): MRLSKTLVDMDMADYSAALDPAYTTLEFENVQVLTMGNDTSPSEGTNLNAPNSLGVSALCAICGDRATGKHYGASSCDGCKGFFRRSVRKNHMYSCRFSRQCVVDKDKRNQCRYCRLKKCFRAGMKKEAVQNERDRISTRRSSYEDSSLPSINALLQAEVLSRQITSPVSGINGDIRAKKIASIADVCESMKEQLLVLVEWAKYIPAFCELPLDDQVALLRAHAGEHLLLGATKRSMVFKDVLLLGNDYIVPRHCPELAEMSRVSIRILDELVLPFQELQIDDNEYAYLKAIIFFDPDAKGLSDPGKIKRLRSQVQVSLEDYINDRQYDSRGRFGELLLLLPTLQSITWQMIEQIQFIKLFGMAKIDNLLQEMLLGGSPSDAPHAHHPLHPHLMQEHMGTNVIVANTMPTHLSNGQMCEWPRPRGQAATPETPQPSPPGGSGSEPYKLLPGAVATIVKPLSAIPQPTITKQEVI
CSN deneddyl inh – CSN deneddylation inhibition; Purified CSN, SCF-Nedd8-OG deneddylation, fluorescence polarization; inhibition, % at 12.5 µM; 360,000 compounds, 0.38% hits;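 active means pattern-corrected inhibition above about 35%, with an unprinted fluorescence ratio check between 0.5 and 1.5, limit read from the data, passing the limit was not always enough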
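Material: human Csn5 produced in HEK293T cells; Input: enzyme 0.24 nM; Reagent: SCFSkp2-Nedd8OG substrate at 10 nM final; Dosing: 12.5 µM compound; Incubation: 90 min reaction at room temperature; Detection: fluorescence polarization of the substrate; Evaluation: % inhibition of substrate cleavage by Csn5; Control set: substrate-only high control, full reaction low control.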
caTPT1 confirm – confirmation of Candida albicans TPT1 inhibitors; recombinant caTPT1, fluorescence polarization, RNase T1 coupled; inhibition, % at 5 µM; shares compounds with TPT1 inh; AID 2149; 2,400 compounds, 74% hits;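 active means inhibition above the primary screen limit, the mean inhibition of all tested compounds plus 3 SD, cut at about 25% in these data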
RNase T1 counter – blocks Aspergillus oryzae RNase T1, a TPT1 counter-screen; shares compounds with TPT1 inh; RNase T1 cleavage, fluorescence polarization, 1536-well; inhibition, % at 5 µM; 2,400 compounds, 83% hits;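 active means inhibition above the solvent-only control well mean plus 3 SD, limit set per screening run, cut at about 23% in these data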;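 further: inhibitors block cleavage so intact labeled substrate keeps polarization high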
CSN deneddyl val – validation of inhibitors of human CSN-mediated cullin deneddylation; shares compounds with CSN deneddyl inh; Csn5 deneddylation of SCF-Nedd8OG, fluorescence polarization, 90 min; inhibition, % at 16.6 µM; 540 compounds, 62% hits; AID 720654; in the data active means inhibition above about 50%
MMP2 cntr CSN – counter-screen for CSN deneddylation inhibitors: human MMP-2 inhibition; shares compounds with CSN deneddyl inh; recombinant MMP-2, FRET substrate fluorescence, 60 min; inhibition, % at 16.6 µM; 540 compounds, 33% hits;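 active means corrected plate-normalized z-score of 5 or more, or -5 or less, or inhibition of 15% or more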
Thrombin counter – blocks bovine thrombin in a CSN deneddylation counter-screen; bovine thrombin cleavage of Ub4-pepOG, fluorescence polarization; 540 compounds, 49% hits; inhibition, % at 16.6 µM; shares compounds with CSN deneddyl inh;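 active means inhibition at or above a set limit, with a fluorescence interference ratio between 0.5 and a set maximum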
HNF4A confirm – change in binding of human HNF4 alpha to DNA, retest. shares compounds with HNF4A DNA FP. HNF4A-FITC DNA binding, fluorescence polarization, 1 h. activity change, % at 12.5 µM. 210 compounds, 99% hits; call rule not given here
Large screens that a line does not name were inactive (follow-up assays come after a bar, where shown). In the library only some 1.2% were active in any assay of this set; here they are far more common.

CCN1CCN(C(=O)c2ccc(N3CC4CC(C3)c3cccc(=O)n3C4)c(NC(=O)c3cc(OC)cc(OC)c3)c2)CC1 (centres undefined)	none
CCOc1cc(/C=C2\N=C3CCCCCN3C2=O)ccc1O	TPT1 inh 43, HNF4A DNA FP 49, CSN deneddyl inh 58 | caTPT1 confirm 58 | RNase T1 counter 60 | HNF4A confirm 71
NC(=O)C1CCN(c2ccc3c(c2)S(=O)(=O)c2ccccc2C3=O)CC1	TPT1 inh 31, HNF4A DNA FP 47 | caTPT1 confirm 38 | RNase T1 counter 48 | HNF4A confirm 67
COC(=O)/C=C1\OC(C2CC2)c2ccccc21 (centres undefined)	none (no result: Rtt109 Vps75, TPT1 inh)
CCN(CC)C(=O)CSC(Nc1ccc(F)cc1)=C(C#N)C#N	TPT1 inh 39.7, HNF4A DNA FP 37.4 | caTPT1 confirm 40.5 | RNase T1 counter 51.5 | HNF4A confirm 62.0
CC(=O)c1cccc(NC(=O)CN2CCc3cc4c(cc3C2C)OCCCO4)c1 (centres undefined)	none
Cn1c(SCC(=O)Nc2cccnc2Cl)nc2ccccc21	none (no result: TPT1 inh)
COc1ccc(C2NN=C(c3c[nH]c4ccccc34)C2O)cc1 (centres undefined)	TPT1 inh 73, HNF4A DNA FP 57 | caTPT1 confirm 65 | RNase T1 counter 78 | HNF4A confirm 89
O=C(Nc1ccc(S(=O)(=O)Nc2nccs2)cc1)c1ccc(N2C(=O)c3ccccc3C2=O)cc1	TPT1 inh 41.4, HNF4A DNA FP 53.3, CSN deneddyl inh 67.2 | caTPT1 confirm 64.8 | RNase T1 counter 77.4 | HNF4A confirm 65.8
Cc1nc2ccccc2n1CC(=O)NC1CCCCCC1	none
CCOCCCNc1nc2c(C)cccn2c(=O)c1/C=C1\SC(=S)N(CC(C)C)C1=O	TPT1 inh 51.5, HNF4A DNA FP 57.4, CSN deneddyl inh 46.5 | caTPT1 confirm 76.4 | RNase T1 counter 95.1 | CSN deneddyl val 76.3 | MMP2 cntr CSN inactive | Thrombin counter 19.6
CC[n+]1c(/C=C/N(C)c2ccccc2)oc2ccc(F)cc21	TPT1 inh 54.7, HNF4A DNA FP 59.9, CSN deneddyl inh 37.4 | caTPT1 confirm 72.3 | RNase T1 counter 81.3 | CSN deneddyl val 121.8 | MMP2 cntr CSN inactive | Thrombin counter 46.9
Cc1cc(C)c(NC(=O)CN(C)C(=O)CNC(=O)c2cccs2)c(C)c1	none (no result: TPT1 inh)
CC1Cc2ccccc2N1C(=O)COC(=O)c1ccc(N(C)C)cc1 (centres undefined)	none (no result: TPT1 inh)
CC1CCN(c2ccc3c(c2)S(=O)(=O)c2ccccc2C3=O)CC1	TPT1 inh 65, HNF4A DNA FP 58 | caTPT1 confirm 80 | RNase T1 counter 88 | HNF4A confirm 71
Cc1cc(C(=O)OCC(=O)N2CCc3ccccc32)ccc1[N+](=O)[O-]	none (no result: TPT1 inh)
N#Cc1c(Nc2cccc(F)c2)sc2c(O)cc(=O)[nH]c12	TPT1 inh 51, HNF4A DNA FP 44 | caTPT1 confirm 29 | RNase T1 counter 40 | HNF4A confirm 52
Cn1cccc1/C=C1\SC(=S)N(CC(=O)O)C1=O	TPT1 inh 108, HNF4A DNA FP 80, CSN deneddyl inh 49 | caTPT1 confirm 115 | RNase T1 counter 129 | HNF4A confirm 117
CC(=O)Nc1cccc(C(=O)OC(C)C(=O)N2CCc3ccccc32)c1 (centres undefined)	none

Assay outcomes deposited in PubChem BioAssay by several laboratories.
